Results reported in ChEMBL document CHEMBL1159028, “Antimicrobial agents from Licaria puchuri-major and their synergistic effect with polygodial” (1992).
Values after ≈ are worked out from the molar mass of the structure shown.

Legend:
Type in all cases: functional
[1] = system: Corynebacterium ammoniagenes; test: Antimicrobial activity against Brevibacterium ammoniagenes ATCC 6872 after 2 days by twofold serial broth dilution method; settings: ATCC 6872, 48 h
Method in brief: (§1)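 ATCC strains were revived from freeze-dried stock, then grown in medium of 0.8% nutrient broth, 0.5% yeast extract and 0.1% glucose. Twofold serial broth dilution used compound in DMF (1% DMF final), with a top concentration of 800 µg/ml. Cultures were stationary for 2 days, and growth was read as turbidity at OD 660 nm. MIC was the lowest concentration with no growth.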

Saccharomyces cerevisiae = test: Antimicrobial activity against Saccharomyces cerevisiae ATCC 7754 after 2 days by twofold serial broth dilution method; settings: ATCC 7754, 48 h
Method in brief: (§2)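 Yeasts were grown in 2.5% malt extract broth. Twofold serial broth dilution used compound in DMF (1% DMF final), with a top concentration of 800 µg/ml. After 2 days of stationary culture, turbidity was read at OD 660 nm. MIC was the lowest concentration with no growth. Checkerboard combinations with polygodial were tested at least twice per fungus.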

Pseudomonas aeruginosa = test: Antimicrobial activity against Pseudomonas aeruginosa ATCC 10145 after 2 days by twofold serial broth dilution method; settings: ATCC 10145, 48 h; method in brief: as §1
Malassezia furfur = test: Antimicrobial activity against Pityrosporum ovale ATCC 14521 by twofold serial broth dilution method
Method in brief: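 Medium: 1% bactopeptone, 0.5% yeast extract, 1% glucose and 0.1% corn oil. Twofold broth dilution used compound in DMF (1% final), with a top concentration of 800 µg/ml. Culture was stationary for 2 days, and growth was scored visually. MIC was the lowest concentration without growth. Checkerboard combinations with polygodial were tested at least twice.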

Penicillium chrysogenum = test: Antimicrobial activity against Penicillium chrysogenum ATCC 10106 after 5 days by twofold serial broth dilution method; settings: ATCC 10106, 120 h
Method in brief: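 Mould was grown in 2.5% malt extract broth with shaking. Compound in DMF (1% final) was serially diluted twofold, to a maximum of 800 µg/ml. Growth was judged by eye after 5 days. MIC was the lowest concentration showing no growth.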

Staphylococcus aureus = test: Antimicrobial activity against Staphylococcus aureus ATCC 12598 after 2 days by twofold serial broth dilution method; settings: ATCC 12598, 48 h; method in brief: as §1
Cyberlindnera jadinii = test: Antimicrobial activity against Candida utilis ATCC 9226 after 2 days by twofold serial broth dilution method; settings: Williopsis jadinii, ATCC 9226, 48 h; method in brief: as §2
Klebsiella aerogenes = test: Antimicrobial activity against Enterobacter aerogenes ATCC 13048 after 2 days by twofold serial broth dilution method; settings: ATCC 13048, 48 h; method in brief: as §1
Cutibacterium acnes = test: Antimicrobial activity against Propionibacterium acnes ATCC 11827 after 2 days by twofold serial broth dilution method; settings: ATCC 11827, 48 h; method in brief: as §1
Escherichia coli = test: Antimicrobial activity against Escherichia coli ATCC 9637 after 2 days by twofold serial broth dilution method; settings: ATCC 9637, 48 h; method in brief: as §1
Streptococcus mutans = test: Antimicrobial activity against Streptococcus mutans ATCC 25175 after 2 days by twofold serial broth dilution method; settings: ATCC 25175, 48 h
Method in brief: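 ATCC strain grown in 3.7% brain heart infusion broth. Twofold serial broth dilution used compound dissolved in DMF (1% DMF final), with a top concentration of 800 µg/ml. After 2 days of stationary culture, growth was read as turbidity at OD 660 nm. MIC was the lowest concentration with no growth.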

Bacillus subtilis = test: Antimicrobial activity against Bacillus subtilis ATCC 9372 after 2 days by twofold serial broth dilution method; settings: ATCC 9372, 48 h; method in brief: as §1

SMILES	MIC [1] [µg/mL]	MIC (Saccharomyces cerevisiae) [µg/mL]	MIC (Pseudomonas aeruginosa) [µg/mL]	MIC (Malassezia furfur) [µg/mL]	MIC (Penicillium chrysogenum) [µg/mL]	MIC (Staphylococcus aureus) [µg/mL]	MIC (Cyberlindnera jadinii) [µg/mL]	MIC (Klebsiella aerogenes) [µg/mL]	MIC (Cutibacterium acnes) [µg/mL]	MIC (Escherichia coli) [µg/mL]	MIC (Streptococcus mutans) [µg/mL]	MIC (Bacillus subtilis) [µg/mL]
CC12CCC(CC1)C(C)(C)O2 [EUCALYPTOL]	> 800	> 800	> 800	> 800	> 800	> 800	> 800	> 800	800 (≈ 5.19 mM)	> 800	> 800	> 800
CC(C)=CCC/C(C)=C/CO [GERANIOL]	400 (≈ 2.59 mM)	400 (≈ 2.59 mM)	> 800	100 (≈ 0.648 mM)	200 (≈ 1.3 mM)	800 (≈ 5.19 mM)	400 (≈ 2.59 mM)	> 800	200 (≈ 1.3 mM)	800 (≈ 5.19 mM)	200 (≈ 1.3 mM)	400 (≈ 2.59 mM)
CC1=CCC(C(C)C)=CC1 [GAMMA-TERPINENE]	> 800	50 (≈ 0.367 mM)	> 800	800 (≈ 5.87 mM)	> 800	> 800	100 (≈ 0.734 mM)	> 800	50 (≈ 0.367 mM)	> 800	100 (≈ 0.734 mM)	> 800
C/C=C/c1ccc(OC)cc1 [ANETHOLE]	200 (≈ 1.35 mM)	200 (≈ 1.35 mM)	> 800	100 (≈ 0.675 mM)	> 800	> 800	200 (≈ 1.35 mM)	> 800	100 (≈ 0.675 mM)	200 (≈ 1.35 mM)	200 (≈ 1.35 mM)	400 (≈ 2.7 mM)
C=C1CC/C=C(/C)CC[C@@H]2[C@@H]1CC2(C)C [CARYOPHYLLENE]	100 (≈ 0.489 mM)	> 800	> 800	> 800	> 800	> 800	> 800	> 800	6.25 (≈ 0.0306 mM)	> 800	> 800	50 (≈ 0.245 mM)
C=CC(C)(O)CCC=C(C)C (centres undefined) [LINALOOL]	800 (≈ 5.19 mM)	800 (≈ 5.19 mM)	> 800	400 (≈ 2.59 mM)	800 (≈ 5.19 mM)	> 800	400 (≈ 2.59 mM)	> 800	200 (≈ 1.3 mM)	> 800	400 (≈ 2.59 mM)	800 (≈ 5.19 mM)
C=C(C)[C@H]1CC=C(C)CC1 [D-LIMONENE]	> 800	50 (≈ 0.367 mM)	> 800	200 (≈ 1.47 mM)	> 800	> 800	200 (≈ 1.47 mM)	> 800	50 (≈ 0.367 mM)	> 800	100 (≈ 0.734 mM)	800 (≈ 5.87 mM)
C=CCc1ccc(OC)c(OC)c1 [METHYLEUGENOL]	800 (≈ 4.49 mM)	800 (≈ 4.49 mM)	> 800	200 (≈ 1.12 mM)	800 (≈ 4.49 mM)	800 (≈ 4.49 mM)	800 (≈ 4.49 mM)	> 800	200 (≈ 1.12 mM)	800 (≈ 4.49 mM)	400 (≈ 2.24 mM)	800 (≈ 4.49 mM)
CC1(C)CCC[C@]2(C)[C@@H](C=O)C(C=O)=CC[C@@H]12 [POLYGODIAL]	–	3.13 (≈ 0.0134 mM)	–	50 (≈ 0.213 mM)	–	–	6.25 (≈ 0.0267 mM)	–	–	–	–	–
CC1=CC[C@@H](C(C)(C)O)CC1 [ALPHA-TERPINEOL]	> 800	800 (≈ 5.19 mM)	> 800	400 (≈ 2.59 mM)	400 (≈ 2.59 mM)	> 800	800 (≈ 5.19 mM)	> 800	100 (≈ 0.648 mM)	800 (≈ 5.19 mM)	400 (≈ 2.59 mM)	800 (≈ 5.19 mM)
C=CCc1ccc(O)c(OC)c1 [EUGENOL]	800 (≈ 4.87 mM)	800 (≈ 4.87 mM)	> 800	100 (≈ 0.609 mM)	200 (≈ 1.22 mM)	800 (≈ 4.87 mM)	800 (≈ 4.87 mM)	> 800	50 (≈ 0.304 mM)	400 (≈ 2.44 mM)	400 (≈ 2.44 mM)	400 (≈ 2.44 mM)
C=CCc1ccc2c(c1)OCO2 [SAFROLE]	> 800	200 (≈ 1.23 mM)	> 800	100 (≈ 0.617 mM)	> 800	> 800	200 (≈ 1.23 mM)	> 800	50 (≈ 0.308 mM)	400 (≈ 2.47 mM)	100 (≈ 0.617 mM)	400 (≈ 2.47 mM)
CCCCCCCCCCCC(=O)O [DODECANOATE]	> 800	> 800	> 800	> 800	> 800	> 800	> 800	> 800	50 (≈ 0.25 mM)	> 800	> 800	> 800
CC1=CCC(O)(C(C)C)CC1 (centres undefined) [TERPINEOL]	> 800	800 (≈ 5.19 mM)	> 800	100 (≈ 0.648 mM)	800 (≈ 5.19 mM)	> 800	800 (≈ 5.19 mM)	> 800	800 (≈ 5.19 mM)	> 800	> 800	> 800
